High-throughput results (PubChem)
mABHD4 FP: inhibits mouse alpha/beta hydrolase domain 4; Q8VD66; inhibition, % at 8.92 µM; AID 720543; purified mABHD4, FP-Rh probe fluorescence polarization; 370,000 compounds, 0.54% hits;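 active means inhibition exceeding the mean over every tested compound plus 3 SD, cut at about 30% in these data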;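 further: 0% = plate median of compound wells and 100% = S159A mutant with DMSO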
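Assay system: mouse ABHD4 enzyme, wild type / Also added: fluorescent activity-based probe FP-Rh / Doses: single nominal dose of 8.92 µM, 0.89% DMSO final / Timing: 45 min compound pre-incubation plus 60 min probe step, 25 °C / Signal: FP readout, ex 525 nm / em 598 nm / Control set: S159A mutant/DMSO as 100%, compound-well median as 0%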
TCR-CD3 inh: human TCR-CD3 binding inhibition; 360,000 compounds, 0.37% hits; TAMRA-labeled TCR probe fluorescence, biochemical; inhibition, % at 9.4 µM; in the data active means inhibition above about 19%;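 further: recombinant mutant TCR 2C K166C tagged with TAMRA read by polarization; 0% = receptor in buffer alone and 100% = receptor with positive control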
HTRA1 inhibitor: HTRA1 (human) protease inhibition | recombinant HTRA1, FP-rhodamine activity-based probe, fluorescence polarization | 340,000 compounds, 0.5% hits | Q92743 | inhibition, % at 5.96 µM; in the data active means inhibition above about 36%;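 further: 0% = enzyme with DMSO and 100% = wells lacking enzyme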
PRMT1 FP inh: PRMT1 (human) inhibition, primary screen; recombinant PRMT1, activity-based probe fluorescence polarization; Q99873; inhibition, % at 2.79 µM; 370,000 compounds, 1.3% hits; AID 652257;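 active means inhibition above about 21% made by adding two undisclosed values, limit read from the data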
Target sequence (Q99873 whole entry, looked up): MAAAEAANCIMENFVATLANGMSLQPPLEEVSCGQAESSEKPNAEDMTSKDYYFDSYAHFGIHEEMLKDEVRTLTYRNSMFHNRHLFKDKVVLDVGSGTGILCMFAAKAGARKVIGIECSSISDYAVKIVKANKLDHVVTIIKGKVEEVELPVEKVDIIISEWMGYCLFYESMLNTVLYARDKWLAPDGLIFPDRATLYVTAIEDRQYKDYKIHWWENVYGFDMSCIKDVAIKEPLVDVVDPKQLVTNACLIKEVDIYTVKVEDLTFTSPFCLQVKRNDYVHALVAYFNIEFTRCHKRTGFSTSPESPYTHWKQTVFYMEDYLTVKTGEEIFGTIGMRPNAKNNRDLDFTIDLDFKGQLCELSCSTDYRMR
PAD4 inh: blocks human protein arginine deiminase 4; Q9UM07; recombinant PAD4, RCA probe fluorescence polarization; inhibition, % at 6.36 µM; 330,000 compounds, 0.41% hits;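 active means percent inhibition above a cutoff equal to the mean of all tested compounds plus 3 SD, cut at about 15% in these data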;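 further: 0% = PAD4 with RCA probe and DMSO and 100% = probe without PAD4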
SIAE primary: inhibitors of human sialic acid acetylesterase SIAE; SIAE FP-Rh probe binding, fluorescence polarization; inhibition, % at 9.66 µM; 370,000 compounds, 0.69% hits;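 active means inhibition above a cutoff: mean of compounds within the control limits plus 3 SD of those, cut at about 17% in these data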;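 further: 0% = plate median of compound wells and 100% = probe without SIAE protein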
PAD4 FP conf: confirmation of human PAD4 inhibitors | shares compounds with PAD4 inh | recombinant PAD4, RCA probe fluorescence polarization | inhibition, % at 6.36 µM | 1,200 compounds, 28% hits | AID 488796;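 active means mean inhibition across replicates above the hit cutoff set by the earlier primary screen, cut at about 15% in these data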;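 further: inhibitors block active-site labeling by the probe so polarization falls; 0% = PAD4 with probe and DMSO and 100% = probe without PAD4 enzyme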
Starred values were filed as active, the others as inactive; . = no result shown. A selection: hits, their analogues and other compounds. The true share with any hit is near 2.9%.

SMILES	mABHD4 FP	TCR-CD3 inh	HTRA1 inhibitor	PRMT1 FP inh	PAD4 inh	SIAE primary	PAD4 FP conf
C#C[C@]1(O)CC[C@H]2[C@@H]3CCC4=Cc5nc6nc7ccccc7n6cc5C[C@]4(C)[C@H]3CC[C@@]21C	-54.3	12.8	-7.8	12.6	18.5*	-7.1	8.9
CN=C(SCc1ccccc1)c1c(O)n(C)c(=O)n(C)c1=O	4.7	-9.3	8.7	1.0	-8.0	2.5	.
COCCNC(=O)c1c(N)n(CCC(C)C)c2nc3ccccc3nc12	9.6	-1.5	-16.7	3.4	40.0*	-7.2	-1.9
O=C(NCCN1CCC2(CC1)C(=O)NCN2c1ccccc1)c1ccc2ccccc2c1	16.1	3.3	.	0.6	.	-1.3	.
CCOC(=O)[C@]12Cc3c(cc(OC)c(OC)c3OC)[C@H]1N(C1CCCCC1)C(=O)c1ccccc12	5.6	-4.9	.	0.8	.	7.1	.
O=C1C(=O)c2ccccc2-c2ccccc21	-5.8	2.4	25.5	-1.0	81.8*	2.1	75.7*
O=C(O)C1C(C(=O)O)C2(Cl)C(Cl)=C(Cl)C1(Cl)C2(Cl)Cl (stereo unspecified)	2.9	-3.6	6.7	5.8	3.1	-1.8	.
COc1ccc(C(O)P(=O)(Oc2ccccc2)Oc2ccccc2)cc1 (stereo unspecified)	24.6	2.2	-4.8	-10.1	-5.0	-7.7	.
COC1CC2C=C(C)C=CC=CC(=O)NC(c3ccccc3)CC=CCCC(O)CC(=O)C2=C1O (stereo unspecified)	29.1	7.1	.	12.6	.	-1.8	.
Cc1nc2c(=O)n(C)c(=O)nc-2n(C)n1	0.3	-0.6	31.0	-1.5	76.7*	-4.8	69.4*
O=c1cc(C2CCNCC2)[nH][nH]1	6.2	-1.0	-3.0	16.0	36.9*	0.4	-1.2
O=c1c2ccccc2[se]n1-c1ccccc1	25.2	-0.9	1.1	95.3*	74.8*	6.0	79.7*
O=C(NC(CCC(O)CO)P(=O)(Oc1ccccc1)Oc1ccccc1)OCc1ccccc1 (stereo unspecified)	2.9	.	.	-3.5	.	-4.3	.
CCN(CCO)c1ccc(N=Cc2c(O)n(C)c(=S)[nH]c2=O)cc1	14.3	-2.9	.	21.2*	39.9*	-0.5	-5.7
O=C(O)CC1OCC=C2CN3CCC45C6=CC(=O)C(=O)C([N+](=O)[O-])=C6NC4C1C2CC35 (stereo unspecified)	.	.	7.7	.	66.1*	.	60.1*
COC(=O)C1=C(c2cccc(OC)c2OC)C[C@@H]2CC[C@H]1N2C(=O)NCc1ccc(F)cc1	5.1	2.4	3.8	-0.7	28.3*	1.9	4.5
CN1CC[C@@]2(C)c3cc(O)ccc3N(C)[C@@H]12	-5.2	-1.7	4.6	4.2	.	7.8	.
CCn1nc(-c2ccccc2)nc2c(=O)n(C)c(=O)nc1-2	.	.	21.5	.	68.2*	.	-3.5
COC(=O)C1=C(c2cccc(OC)c2OC)C[C@@H]2CC[C@H]1N2C(=O)NCc1ccccc1	8.7	-4.8	1.7	-2.8	1.5	-0.5	.
Cc1c(P(=S)(c2ccccc2)c2ccccc2)c2ccccc2n1C	1.0	.	.	5.8	.	-1.3	.
CCC(C)n1c(O)c(C=Nc2cccc(C(F)(F)F)c2)c(=O)[nH]c1=S (stereo unspecified)	-47.2	-50.3	-54.0	4.2	21.6*	-8.4	0.0
COc1ccc(-c2nc3ccccc3c(=O)n2-c2ccc(OC)cc2)cc1	-6.0	3.1	-2.4	-7.4	4.0	3.8	.
c1ccc(-c2nc3ccccc3nc2-c2ccc(CN3CCC(n4nnc5ccccc54)CC3)cc2)cc1	-14.2	1.8	.	-1.9	.	-11.2	.
N#CCCC#N	-1.1	11.1	.	-2.0	.	4.8	.
CC(C)OCCCNC(=O)c1c(N)n(Cc2cccs2)c2nc3ccccc3nc12	-11.5	6.3	-55.6	0.1	52.2*	-3.1	1.8
O=P1(NCCCl)OCCC(OO)N1CCCl (stereo unspecified)	3.1	-5.5	.	0.4	.	-2.9	.
CCCCN1CCN(C(=O)COc2cc(=O)n(C)c3ccccc23)CC1	3.4	.	.	-0.7	.	-0.7	.
COCCNC(=O)c1c(NC(=O)c2ccc(Br)o2)n(Cc2ccccc2)c2nc3ccccc3nc12	0.1	-3.7	-4.0	-1.0	53.9*	-3.3	-9.6
CN1CC[C@@]2(C)c3cc(O)ccc3N(C)C2O1 (stereo partly specified)	.	.	11.1	.	44.8*	.	8.8
